Screening data as filed in PubChem BioAssay.
Only a selection was taken, and hits are over-represented in it overall.
DAT uptake mod = changed human dopamine transporter uptake under cocaine IC80; Q01959; LLC-PK1 hDAT cells, [14C]-dopamine uptake with cocaine IC80; actives deviate in either direction; B-score at 10 µM; 110,000 compounds, 1.3% hits; AID 449768;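 active = Z score or B-score, a plate-position-corrected score, falls beyond the plate's 99.7% confidence bounds, in either direction; inactive = both scores lie inside the 99.7% bounds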;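 note: scored against the spread of the other compound wells on the same plate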
AP complement = alternative pathway complement inhibition, orthogonal assay. Human serum alternative complement pathway, LPS-coated ELISA, C3 deposition; tested in compound mixtures. inhibition, % at 5 µM. 62,000 compounds, 0.08% hits. AID 1235;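 active = inhibition above 30% in each of the two pooled mixtures holding the compound, so the lower value exceeds 30%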;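 note: 0% = serum in Mg-EGTA without compound and 100% = EDTA serum blank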
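Assay system: human serum alternative complement pathway, C3 deposition on LPS-coated wells; Dosing: 5 µM per compound in ten-compound mixtures; Detection: Anti-C3 ELISA, OD 450 nm; Buffer or medium: Mg2+-EGTA GVB++ buffer containing human serum at 1:15 dilution; Timing: 1 h at 37 °C; Replication: two different pools per compound.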
D1 mod = D1 dopamine receptor (human) allosteric modulation | B-score at 10 µM | HEK293 D1, CRE-luciferase, dopamine EC30 potentiation; actives deviate in either direction | AID 641 | 58,000 compounds, 5.9% hits;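 active = luminescence count or its row- and column-corrected plate score outside the 99.7% band of the plate's sample wells, on either side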
Target sequence (P21728 whole entry, looked up): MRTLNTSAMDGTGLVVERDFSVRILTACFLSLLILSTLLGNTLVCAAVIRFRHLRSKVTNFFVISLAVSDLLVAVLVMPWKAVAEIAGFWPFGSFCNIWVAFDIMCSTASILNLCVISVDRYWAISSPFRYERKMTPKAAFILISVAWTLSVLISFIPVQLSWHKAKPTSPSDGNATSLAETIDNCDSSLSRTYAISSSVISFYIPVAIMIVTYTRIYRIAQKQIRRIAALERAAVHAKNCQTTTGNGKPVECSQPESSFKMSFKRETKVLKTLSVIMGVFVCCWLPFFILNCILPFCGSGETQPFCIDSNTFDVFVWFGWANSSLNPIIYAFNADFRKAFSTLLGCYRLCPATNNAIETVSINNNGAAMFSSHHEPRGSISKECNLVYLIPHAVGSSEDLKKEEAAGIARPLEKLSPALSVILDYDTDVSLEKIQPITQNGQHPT
HEK293 NFkB inh = lowers PMA/ionomycin-induced NF-kB signal in HEK293 cells. AID 465. inhibition, % at 3 µM. HEK-293 NF-kB luciferase reporter, luminescence. 62,000 compounds, 0.21% hits;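 active = inhibition above the mean of all tested compounds plus 3 SD, cut at about 40% in these data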;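 note: 0% = stimulated DMSO wells and 100% = 10 µM reference inhibitor 5653914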
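Signal: luciferase luminescence; Material: HEK-293 cells with stable firefly luciferase reporter driven by four HIV NF-kB elements; Probe or stimulus: PMA with ionomycin; Replication: tested once; Times: 1 h compound pretreatment, then 16 h stimulation at 37 °C, 5% CO2; Benchmarks: DMSO and 10 µM reference inhibitor; Evaluation: per-plate % inhibition versus controls.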
E coli RNAP = blocks E. coli RNA polymerase transcription; AID 559; 62,000 compounds, 0.2% hits; P0A8V2; fluorescence transcription assay; inhibition, %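 (tested at 10 µM)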; in the data active = inhibition above about 20%;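 note: 0% = enzyme without compound and 100% = no enzyme blank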
Numbers without * were called inactive; x = not tested or not shown.

SMILES | DAT uptake mod | AP complement | D1 mod | HEK293 NFkB inh | E coli RNAP
CC(Oc1ccc(Cl)cc1Cl)C(=O)N/N=C1\CCCc2ccccc21 (stereo unspecified) | -2.1 | x | x | x | x
CC(NC(=O)Cn1cnnn1)C12CC3CC(CC(C3)C1)C2 (stereo unspecified) | -3.3* | 20 | -0.88 | 19 | 2
CCC1(CC)Cc2ccccc2-c2nc(NCCO)[nH]c(=O)c21 | -2.7* | x | x | x | x
CCc1nc(NCC2CCCN2CC)c2nnn(Cc3ccccc3F)c2n1 (stereo unspecified) | 0.96 | -12 | 1.9 | 11 | 8
CCc1ccc(OCc2nc(-c3ccccn3)no2)c(Br)c1 | -0.92 | 11 | -5* | -45 | 6
CN(C)c1ccc(Nc2nc(-c3cccnc3)cs2)cc1 | -0.27 | 16 | -2.8* | -30 | -11
Cc1nc(SCC(=O)Nc2c(C)n(C)n(-c3ccccc3)c2=O)[nH]c(=O)c1C | 0.11 | x | x | x | x
CCC(=O)N1CCN(c2cc(C)ccc2C)CC1 | -0.61 | 11 | 1.1 | 7 | 10
COc1ccc(-c2csc(NCCc3nc4cc(Cl)c(Cl)cc4n3CCCO)n2)cc1 | 3 | x | x | x | x
CC(Sc1nnnn1C)C(=O)Nc1ccc(N2CCOCC2)cc1 (stereo unspecified) | -7.8* | 10 | x | 5 | 1
CCCCCCn1c(N(CC)CC)nc2c1c(=O)[nH]c(=O)n2C | 0.6 | -26 | 1.9 | 19 | -6
COC(=O)c1ccc(Oc2nc(C)cc(Oc3ccccc3)n2)cc1 | 1.3 | 17 | 0.37 | 9 | -8
CC1=CC(C)(C)Nc2ccc(OC(=O)CN3C(=O)CCC3=O)cc21 | -0.6 | 10 | -0.19 | 40* | 6
O=C(c1ccc(COc2ccc3c(c2)CCC3)o1)N1CCN(c2ccccc2)CC1 | 0.97 | x | 0.13 | -8 | x
CNC(=O)c1ccc2snnc2c1 | -0.23 | 12 | x | -3 | -9
Cc1oc(-c2ccccc2Cl)nc1CSCC(=O)N1CCCC1 | 1.9 | 10 | 0.017 | 87* | -4
CCN1CCN(C(=O)CCCCCn2c(=O)[nH]c3cc(C(=O)OC)ccc3c2=O)CC1 | 0.18 | 20 | -0.15 | 16 | 3
N#CCC1c2ccccc2CCN1C(=O)Nc1ccc(Cl)cc1 (stereo unspecified) | -3.2* | x | x | x | x
O=C(CSc1nnc2ccccn12)NC(=O)NC1CCCCC1 | -0.16 | 8 | -5.5* | 7 | 3
c1ccc2c(CCNc3ncnc4nc[nH]c34)c[nH]c2c1 | 0.032 | -1 | -5.5* | 7 | -3
O=C(COc1ccc(Cl)cc1Cl)N(Cc1ccco1)C1CCS(=O)(=O)C1 (stereo unspecified) | 2.9* | 1 | 0.24 | 13 | 7
O=C(Cc1cccs1)N1CCN(c2ccccn2)CC1 | 0.32 | 17 | -4.5* | 1 | 7
O=C(c1cccc(N2C(=O)C3CC=CCC3C2=O)c1)N1CCCCCC1 (stereo unspecified) | -8.8* | 16 | 0.2 | 16 | 2
CCOC(=O)N1CCC2(CC1)C(C#N)=C(N)Oc1n[nH]c(CSc3ccc(C)cc3)c12 | 0.15 | 12 | -4.6* | 17 | 0
Cn1nc(-c2ccc(Cl)cc2)nc2c(=O)n(C)c(=O)nc1-2 | -4.4* | x | x | x | x
SMILES | DAT uptake mod | AP complement | D1 mod | HEK293 NFkB inh | E coli RNAP
CCOc1ccc(N2C(=O)c3cccnc3C2Nc2ccc(F)cc2)cc1 (stereo unspecified) | 1.3 | 1 | 0.012 | -1 | 7
CC(SC1CCCC1)C(=O)NC(C)(C#N)C(C)C (stereo unspecified) | -0.026 | 11 | -2.1* | -5 | 0
COC(=O)c1ccccc1NC(=O)C1CCN(C(=O)c2cc(OC)c(OC)c(OC)c2)CC1 | 2 | 16 | 0.91 | 15 | -3
CCC(=O)n1nc(-c2ccc(OC)cc2)nc1N | -9.5* | 12 | 0.95 | 10 | -2
COc1ccc(OC)c(N/C=C2/CCCCC2=O)c1 | 0.82 | 10 | 1.9 | 0 | 0
CC(C)CCn1c(=O)c2ccccc2n2c(CN(C)Cc3ccccc3)nnc12 | -8.6* | 15 | 2.2 | 28 | -8
Cc1ccc(C(C(=O)NCc2ccco2)N(CCc2ccccc2)C(=O)Cn2nnc3ccccc32)o1 (stereo unspecified) | x | -2 | -4.3* | -1 | 12
Cc1ccccc1NC1C=CS(=O)(=O)C1 (stereo unspecified) | -0.76 | 23 | 0.13 | 22 | x
Cc1[nH]c2ccccc2c1SCc1ccccc1 | -2.7* | x | x | x | x
COc1ccc(CCNC(=O)C2CCN(S(C)(=O)=O)CC2)cc1 | -0.27 | x | x | x | x
CCOC(=O)CCCNC(=O)COC(=O)c1ccc(O)cc1 | 2.5* | x | x | x | x
CCn1c(=O)n(CC(=O)NC2CCCC(C)C2C)c(=O)c2ccccc21 (stereo unspecified) | 0.048 | x | 0.0093 | 19 | x
